Laboratory results: ChEMBL document CHEMBL5506039, “Discovery and Optimization of Tambjamines as a Novel Class of Antileishmanial Agents” (J Med Chem, 2024)
Activity calls are given as the source filed them. The calls are words filed in the database; no cut-off is given here.

What was measured:
Leishmania donovani = assay: Antileishmanial activity against Leishmania donovani amastigotes expressing red-shifted firefly luciferase from integrated ribosomal (28S) RNA locus infected in mouse J774.A1 cells assessed as reduction in parasite growth measured after 96 hrs by luminescence based analysis; format: functional, organism-based; settings: J774.A1, 96 h
In short: (§1)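 J774A.1 macrophages infected with stationary-phase luciferase-expressing promastigotes at 10:1 parasites:macrophage, overnight at 37 °C, 5% CO₂. Non-internalized parasites washed off and 1 × 10⁴ cells/well replated in MEM/10% HI-FBS. Compounds in DMSO added as serial 3-fold dilutions (typically 10 μM–1 nM) for 96 h. Luciferase luminescence read; EC50 from log-transformed sigmoidal variable-slope fit. Mean ± SD of ≥2 independent experiments.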

[1] = Metabolic stability in pre-warmed pooled mouse liver microsomes assessed as half life at 1 uM measured upto 60 mins by LC-MS analysis; format: ADME, Microsome
In short: (§2)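 Compound at 1 μM final with 0.5 mg/mL pooled human or mouse liver microsomes, 1.3 mM NADP and 3.3 mM MgCl₂ in 100 mM potassium phosphate, pH 7.4. Reaction started with 1 U/mL G6PD at 37 °C with shaking.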

[2] = Therapeutic index, ratio of IC50 for human HepG2 cells to EC50 for antileishmanial activity against Leishmania donovani amastigotes expressing red-shifted firefly luciferase from integrated ribosomal (28S) RNA locus infected in mouse J774.A1 cells; format: toxicity, cell-based; settings: read-out: TI
In short: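 TI computed as HepG2 IC50 divided by L. donovani EC50. HepG2: MTT assay with 48 h exposure to 10–0.15 μg/mL (1.6-fold dilutions), triplicates, sigmoidal variable-slope fit. Amastigotes: J774A.1 macrophages infected with RS-luciferase promastigotes at 10:1, washed after 24 h, then 96 h compound exposure (3-fold dilutions, 10 μM–1 nM) in MEM/10% HI-FBS at 37 °C, 5% CO₂; luciferase readout.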

HepG2 = assay: Cytotoxicity against human HepG2 cells assessed as inhibition of cell growth incubated for 48 hrs by MTT assay; format: toxicity, cell-based
In short: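 HepG2 cells, 2.5 × 10⁴/well in supplemented complete MEM, settled overnight at 37 °C, 5% CO₂. Compounds given as 11 duplicate 1.6-fold dilutions, 10 to 0.15 μg/mL, for 48 h. MTT added for 1 h in the dark at room temperature, formazan dissolved in acidified isopropanol, absorbance read. Triplicate runs; IC50 by sigmoidal variable-slope regression.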

[3] = Cytotoxicity against mouse J774.A1 cells assessed as cell survival at 0.1 uM measured after 96 hrs by SYBR Green II dye based analysis relative to control; format: toxicity; settings: read-out: Survival
In short: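 Uninfected J774A.1 mouse macrophages were plated at 1 × 10⁴ cells/well in DMEM with 10% heat-inactivated FBS and left 3 h at 37 °C to reattach. Compounds were added from DMSO, and analogues were screened at 0.1 μM. After 96 h at 37 °C in 5% CO₂, medium was removed. SYBR Green II (1:1000 in 1% Triton/PBS) was added for 1 h in the dark at room temperature, and fluorescence was read at Ex 485/Em 535 as a DNA-content measure of viability.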

Leishmania mexicana [4] = assay: Antileishmanial activity against Leishmania mexicana MNYC/BZ/62/M379 amastigotes expressing red-shifted firefly luciferase from integrated ribosomal (28S) RNA locus infected in mouse J774.A1 cells assessed as reduction in parasite survival measured after 96 hrs by luminescence based analysis; format: functional, organism-based; settings: MNYC/BZ/62/M379, J774.A1, 96 h; in short: as §1
Leishmania mexicana [5] = assay: Antileishmanial activity against Leishmania mexicana MNYC/BZ/62/M379 amastigotes expressing red-shifted firefly luciferase from integrated ribosomal (28S) RNA locus infected in mouse J774.A1 cells assessed as parasite survival at 0.1 uM measured after 96 hrs by luminescence based analysis relative to control; format: functional; settings: MNYC/BZ/62/M379, J774.A1
[6] = Cytotoxicity against mouse J774.A1 cells assessed as reduction in cell survival measured after 96 hrs by SYBR Green II dye based analysis; format: toxicity
In short: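 Uninfected J774A.1 macrophages, 1 × 10⁴ cells/well in DMEM/10% HI-FBS, reattached 3 h, then exposed to compounds for 96 h. DNA content read after lysis with SYBR Green II (1:1000 in 1% Triton/PBS), 1 h dark at room temperature, fluorescence Ex 485/Em 535.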

[7] = Therapeutic index, ratio of EC50 for mouse J774.A1 cells to EC50 for antileishmanial activity against Leishmania mexicana MNYC/BZ/62/M379 amastigotes expressing red-shifted firefly luciferase from integrated ribosomal (28S) RNA locus infected in mouse J774.A1 cells; format: toxicity, cell-based; settings: read-out: TI
[8] = Metabolic stability in pre-warmed pooled human liver microsomes assessed as half life at 1 uM measured upto 60 mins by LC-MS analysis; format: ADME, Microsome; in short: as §2
Leishmania mexicana [9] = assay: Antileishmanial activity against Leishmania mexicana MNYC/BZ/62/M379 amastigotes expressing red-shifted firefly luciferase from integrated ribosomal (28S) RNA locus infected in mouse J774.A1 cells assessed as inhibition of parasite growth at 0.1 uM measured after 96 hrs by luminescence based analysis relative to control; format: functional; settings: MNYC/BZ/62/M379, J774.A1, read-out: INH
Leishmania mexicana [10] = assay: Antileishmanial activity against Leishmania mexicana amastigotes expressing red-shifted firefly luciferase from integrated ribosomal (28S) RNA locus infected in female BALB/c mouse assessed as retardation of lesion progression by measuring reduction in footpad lesion at 40 mg/kg/day, po …; format: functional, organism-based; settings: time 20-29 day
Leishmania mexicana [11] = assay: Antileishmanial activity against Leishmania mexicana amastigotes expressing red-shifted firefly luciferase from integrated ribosomal (28S) RNA locus infected in female BALB/c mouse assessed as retardation of lesion progression by measuring reduction in luminescence signal over infected footpad at …; format: functional, organism-based; settings: dose 40.0 mg/kg/day, route po, time 20-29 day

| Compound | EC50 (Leishmania donovani) [nM] | half-life at 1 µM [1] [h] | selectivity ratio [2] | IC50 (HepG2) [nM] | viability at 96 h, 0.1 µM [3] [%] | EC50 (Leishmania mexicana [4]) [nM] | survival at 0.1 µM (Leishmania mexicana [5]) [%] | EC50 at 96 h [6] [nM] | selectivity ratio [7] | half-life at 1 µM [8] [h] | percent inhibition of parasite growth at 0.1 µM (Leishmania mexicana [9]) [%] | Activity (Leishmania mexicana [10]) | Activity (Leishmania mexicana [11]) |
| --- | --- | --- | --- | --- | --- | --- | --- | --- | --- | --- | --- | --- | --- |
| COC1=CC(c2ccc[nH]2)=N/C1=C\Nc1ccc(Oc2ccc(C)cc2)cc1 | 285 | 0.782 | 6 | 1730 | 69.8 | 93 | 26 | 2740 | 29 | > 1 |  |  |  |
| COC1=CC(c2ccc[nH]2)=N/C1=C\Nc1ccc(Cl)c(OC)c1.Cl |  | > 1 |  |  | 57.3 |  | 77.6 |  |  | > 1 | ~22 |  |  |
| CCC1=CC(c2ccc[nH]2)=N/C1=C\NC1CCCCCC1 |  |  |  |  | 88.7 |  | 42.1 |  |  |  | ~60 |  |  |
| CC1=C(C)/C(=C/NC2CCCCCC2)N=C1c1ccc(CC(C)C)[nH]1.Cl |  | > 1 |  |  | 74.5 | 44.3 | 2.3 | 1240 | 28 | > 1 | > 96 |  |  |
| CCc1ccc(C2=N/C(=C\NC3CCCCCCC3)C(C)=C2C)[nH]1.Cl |  | > 1 |  |  | 53.6 | 31.4 | 1.3 | 573 | 18 | > 1 | > 96 |  |  |
| COC1=CC(c2ccc[nH]2)=N/C1=C\NC1CCCCCC1.Cl | 139 |  | 73 |  | 99.6 | 32.5 | 4.84 | 550 | 17 | 0.868 | > 95 |  |  |
| CC1=CC(c2ccc[nH]2)=N/C1=C\NC1CCCCCC1 |  |  |  |  | 88.4 |  | 26.3 |  |  |  | ~75 |  |  |
| Cl.Fc1cc(F)cc(OC2=CC(c3ccc[nH]3)=N/C2=C\NC23CC4CC(CC(C4)C2)C3)c1 | 184 | > 1 | 323 | 59400 | 59.3 | 79 | 27.3 | 680 | 8.6 | > 1 |  |  |  |
| Cl.FC(F)(F)Oc1ccc(C2=CC(c3ccc[nH]3)=N/C2=C\NC23CC4CC(CC(C4)C2)C3)cc1 | 398 | > 1 | 215 | 85500 | 70.6 | 90.5 | 39 | 908 | 10 | > 1 |  |  |  |
| C(/NC1CCCCC1)=C1/N=C(c2ccc[nH]2)C2=C1CCCC2.Cl |  |  |  | 8210 | 60.3 | 130 | 40.9 | 2930 | 23 | 0.445 |  | Active | Active |
| CC1=C(C)/C(=C/NC2CCCCCC2)N=C1c1ccc[nH]1.Cl | 79.5 |  | 268 | 21300 | 62.8 | 55 | 18.2 | 908 | 16 | 0.752 | < 80 |  |  |
| CCC1=C(CC)/C(=C/N[C@H]2CC[C@H](C)CC2)N=C1c1ccc[nH]1.Cl |  |  |  | 15900 | 87.8 | 73.3 | 17.1 | 1420 | 19 | 0.388 |  | Active | Active |
| COC1=CC(c2ccc(Cc3ccc(OC)cc3)[nH]2)=N/C1=C\Nc1ccc(Cl)cc1 |  |  |  |  | 101 |  | 93.5 |  |  |  | ~7 |  |  |
| COC1=CC(c2ccc[nH]2)=N/C1=C\Nc1ccc(F)c(OC)c1.Cl |  |  |  |  | 58.7 |  | 98.3 |  |  | > 1 | ~2 |  |  |
| CC1=C(C)/C(=C/NC2CCCCCCC2)N=C1c1ccc[nH]1 |  |  |  |  | 43.5 |  | 33.5 |  |  |  | < 80 |  |  |
